Source: ChEMBL document CHEMBL4145582, “Cytotoxic and Antibacterial Eremophilane Sesquiterpenes from the Marine-Derived Fungus Cochliobolus lunatus SCSIO41401” (J Nat Prod, 2018)
Calls of active or inactive are those of the source. No cut-off for these calls is given here.

Assays:
Escherichia coli = assay: Antimicrobial activity against Escherichia coli ATCC 25922 after 24 hrs by serial dilution method; format: functional; conditions: ATCC 25922, 24 h
How it was run: (§1)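 Serial broth dilution in 96-well microtiter plates. Compounds and controls are dissolved in DMSO as stock. Bacteria are grown overnight at 37 °C, then diluted to 10^6 cfu/mL. E. coli and S. aureus are grown in Luria–Bertani broth. P. multocida and E. rhusiopathiae are grown in trypticase soy broth with 10% calf serum. Plates are incubated at 37 °C for 24 h and read at 630 nm.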

ACHN [1] = assay: Cell cycle arrest in human ACHN cells at 1 to 4 uM after 24 to 72 hrs by propidium iodide staining based flow cytometric method; format: functional
ACHN [2] = assay: Induction of apoptosis in human ACHN cells assessed as early apoptotic cells at 1 uM after 48 hrs by Annexin V-FITC/propidium iodide staining based flow cytometric method (reference value: 0%); format: functional
How it was run: (§2)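 ACHN cells are treated at 1, 2 and 4 μM for 24, 48 and 72 h. Cells are then double-stained with annexin V-FITC and propidium iodide and analysed by flow cytometry. Early apoptotic, late apoptotic, necrotic and viable fractions are quantified.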

ACHN [3] = assay: Induction of apoptosis in human ACHN cells assessed as necrotic cells at 4 uM after 72 hrs by Annexin V-FITC/propidium iodide staining based flow cytometric method (reference value: 0%); format: functional; how it was run: as §2
ACHN [4] = assay: Induction of apoptosis in human ACHN cells assessed as late apoptotic cells at 2 uM after 48 hrs by Annexin V-FITC/propidium iodide staining based flow cytometric method (reference value: 0%); format: functional; how it was run: as §2
SGC-7901 = assay: Cytotoxicity against human SGC7901 cells after 6 days by MTT assay; format: functional, cell-based; conditions: SGC-7901, 144 h
How it was run: (§3)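 HepG-2 and SGC7901 cells; growth inhibition read by MTT method, with 5-fluorouracil as positive control.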

ACHN [5] = assay: Induction of apoptosis in human ACHN cells assessed as viable cells at 4 uM after 48 hrs by Annexin V-FITC/propidium iodide staining based flow cytometric method (reference value: 100%); format: functional; conditions: read-out: Activity; how it was run: as §2
ACHN [6] = assay: Induction of apoptosis in human ACHN cells assessed as early apoptotic cells at 2 uM after 24 hrs by Annexin V-FITC/propidium iodide staining based flow cytometric method (reference value: 0%); format: functional; how it was run: as §2
Staphylococcus aureus = assay: Antimicrobial activity against Staphylococcus aureus subsp. aureus Rosenbach ATCC 25923 after 24 hrs by serial dilution method; format: functional; conditions: Rosenbach ATCC 25923, 24 h; how it was run: as §1
HepG2 = assay: Cytotoxicity against human HepG2 cells after 6 days by MTT assay; format: functional, cell-based; conditions: HepG2, 144 h; how it was run: as §3
ACHN [7] = assay: Induction of apoptosis in human ACHN cells assessed as necrotic cells at 1 uM after 24 hrs by Annexin V-FITC/propidium iodide staining based flow cytometric method (reference value: 0%); format: functional; how it was run: as §2
[8] = test system: Erysipelothrix rhusiopathiae; assay: Antimicrobial activity against Erysipelothrix rhusiopathiae ATCC 19414 after 24 hrs by serial dilution method; format: functional; conditions: ATCC 19414, 24 h; how it was run: as §1
ACHN [9] = assay: Induction of apoptosis in human ACHN cells assessed as necrotic cells at 2 uM after 48 hrs by Annexin V-FITC/propidium iodide staining based flow cytometric method (reference value: 0%); format: functional; how it was run: as §2
ACHN [10] = assay: Induction of apoptosis in human ACHN cells assessed as viable cells at 1 uM after 24 hrs by Annexin V-FITC/propidium iodide staining based flow cytometric method (reference value: 100%); format: functional; conditions: read-out: Activity; how it was run: as §2
ACHN [11] = assay: Induction of apoptosis in human ACHN cells assessed as late apoptotic cells at 1 uM after 48 hrs by Annexin V-FITC/propidium iodide staining based flow cytometric method (reference value: 0%); format: functional; how it was run: as §2
ACHN [12] = assay: Induction of apoptosis in human ACHN cells assessed as early apoptotic cells at 4 uM after 72 hrs by Annexin V-FITC/propidium iodide staining based flow cytometric method (reference value: 0%); format: functional; how it was run: as §2
ACHN [13] = assay: Induction of apoptosis in human ACHN cells assessed as late apoptotic cells at 1 uM after 24 hrs by Annexin V-FITC/propidium iodide staining based flow cytometric method (reference value: 0%); format: functional; how it was run: as §2
ACHN [14] = assay: Induction of apoptosis in human ACHN cells assessed as necrotic cells at 1 uM after 48 hrs by Annexin V-FITC/propidium iodide staining based flow cytometric method (reference value: 0%); format: functional; how it was run: as §2
ACHN [15] = assay: Induction of apoptosis in human ACHN cells assessed as late apoptotic cells at 4 uM after 24 hrs by Annexin V-FITC/propidium iodide staining based flow cytometric method (reference value: 0%); format: functional; how it was run: as §2
ACHN [16] = assay: Induction of apoptosis in human ACHN cells assessed as late apoptotic cells at 2 uM after 24 hrs by Annexin V-FITC/propidium iodide staining based flow cytometric method (reference value: 0%); format: functional; how it was run: as §2
ACHN [17] = assay: Induction of apoptosis in human ACHN cells assessed as viable cells at 4 uM after 24 hrs by Annexin V-FITC/propidium iodide staining based flow cytometric method (reference value: 100%); format: functional; conditions: read-out: Activity; how it was run: as §2
OS-RC-2 = assay: Cytotoxicity against human OS-RC2 cells after 72 hrs by CCK8 assay; format: functional, cell-based; conditions: OS-RC-2, 72 h
How it was run: (§4)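 Renal cancer lines ACHN, 786-O and OS-RC-2; cell viability read by CCK-8 assay, with sorafenib as positive control.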

ACHN [18] = assay: Induction of apoptosis in human ACHN cells assessed as early apoptotic cells at 2 uM after 48 hrs by Annexin V-FITC/propidium iodide staining based flow cytometric method (reference value: 0%); format: functional; how it was run: as §2
ACHN [19] = assay: Induction of apoptosis in human ACHN cells assessed as early apoptotic cells at 4 uM after 24 hrs by Annexin V-FITC/propidium iodide staining based flow cytometric method (reference value: 0%); format: functional; how it was run: as §2
ACHN [20] = assay: Induction of apoptosis in human ACHN cells assessed as viable cells at 2 uM after 72 hrs by Annexin V-FITC/propidium iodide staining based flow cytometric method (reference value: 100%); format: functional; conditions: read-out: Activity; how it was run: as §2
ACHN [21] = assay: Induction of apoptosis in human ACHN cells assessed as early apoptotic cells at 1 uM after 24 hrs by Annexin V-FITC/propidium iodide staining based flow cytometric method (reference value: 0%); format: functional; how it was run: as §2
ACHN [22] = assay: Induction of apoptosis in human ACHN cells assessed as necrotic cells at 4 uM after 24 hrs by Annexin V-FITC/propidium iodide staining based flow cytometric method (reference value: 0%); format: functional; how it was run: as §2
ACHN [23] = assay: Induction of apoptosis in human ACHN cells assessed as necrotic cells at 1 uM after 72 hrs by Annexin V-FITC/propidium iodide staining based flow cytometric method (reference value: 0%); format: functional; how it was run: as §2
ACHN [24] = assay: Induction of apoptosis in human ACHN cells assessed as necrotic cells at 4 uM after 48 hrs by Annexin V-FITC/propidium iodide staining based flow cytometric method (reference value: 0%); format: functional; how it was run: as §2
Pasteurella multocida = assay: Antimicrobial activity against Pasteurella multocida subsp. multocida ATCC 43137 after 24 hrs by serial dilution method; format: functional; conditions: ATCC 43137, 24 h; how it was run: as §1
ACHN [25] = assay: Induction of apoptosis in human ACHN cells assessed as late apoptotic cells at 4 uM after 72 hrs by Annexin V-FITC/propidium iodide staining based flow cytometric method (reference value: 0%); format: functional; how it was run: as §2
ACHN [26] = assay: Induction of apoptosis in human ACHN cells assessed as late apoptotic cells at 4 uM after 48 hrs by Annexin V-FITC/propidium iodide staining based flow cytometric method (reference value: 0%); format: functional; how it was run: as §2
ACHN [27] = assay: Induction of apoptosis in human ACHN cells assessed as early apoptotic cells at 2 uM after 72 hrs by Annexin V-FITC/propidium iodide staining based flow cytometric method (reference value: 0%); format: functional; how it was run: as §2
ACHN [28] = assay: Cytotoxicity against human ACHN cells after 72 hrs by CCK8 assay; format: functional, cell-based; how it was run: as §4
ACHN [29] = assay: Induction of apoptosis in human ACHN cells assessed as viable cells at 4 uM after 72 hrs by Annexin V-FITC/propidium iodide staining based flow cytometric method (reference value: 100%); format: functional; conditions: read-out: Activity; how it was run: as §2
ACHN [30] = assay: Induction of apoptosis in human ACHN cells assessed as necrotic cells at 2 uM after 72 hrs by Annexin V-FITC/propidium iodide staining based flow cytometric method (reference value: 0%); format: functional; how it was run: as §2
ACHN [31] = assay: Induction of apoptosis in human ACHN cells assessed as late apoptotic cells at 1 uM after 72 hrs by Annexin V-FITC/propidium iodide staining based flow cytometric method (reference value: 0%); format: functional; how it was run: as §2
ACHN [32] = assay: Induction of apoptosis in human ACHN cells assessed as viable cells at 1 uM after 72 hrs by Annexin V-FITC/propidium iodide staining based flow cytometric method (reference value: 100%); format: functional; conditions: read-out: Activity; how it was run: as §2
ACHN [33] = assay: Induction of apoptosis in human ACHN cells assessed as necrotic cells at 2 uM after 24 hrs by Annexin V-FITC/propidium iodide staining based flow cytometric method (reference value: 0%); format: functional; how it was run: as §2
ACHN [34] = assay: Induction of apoptosis in human ACHN cells assessed as early apoptotic cells at 4 uM after 48 hrs by Annexin V-FITC/propidium iodide staining based flow cytometric method (reference value: 0%); format: functional; how it was run: as §2
ACHN [35] = assay: Induction of apoptosis in human ACHN cells assessed as early apoptotic cells at 1 uM after 72 hrs by Annexin V-FITC/propidium iodide staining based flow cytometric method (reference value: 0%); format: functional; how it was run: as §2
ACHN [36] = assay: Induction of apoptosis in human ACHN cells assessed as late apoptotic cells at 2 uM after 72 hrs by Annexin V-FITC/propidium iodide staining based flow cytometric method (reference value: 0%); format: functional; how it was run: as §2
ACHN [37] = assay: Induction of apoptosis in human ACHN cells assessed as viable cells at 2 uM after 48 hrs by Annexin V-FITC/propidium iodide staining based flow cytometric method (reference value: 100%); format: functional; conditions: read-out: Activity; how it was run: as §2
ACHN [38] = assay: Induction of apoptosis in human ACHN cells assessed as viable cells at 2 uM after 24 hrs by Annexin V-FITC/propidium iodide staining based flow cytometric method (reference value: 100%); format: functional; conditions: read-out: Activity; how it was run: as §2
ACHN [39] = assay: Induction of apoptosis in human ACHN cells assessed as viable cells at 1 uM after 48 hrs by Annexin V-FITC/propidium iodide staining based flow cytometric method (reference value: 100%); format: functional; conditions: read-out: Activity; how it was run: as §2
786-0 = assay: Cytotoxicity against human 786-O cells after 72 hrs by CCK8 assay; format: functional, cell-based; conditions: 786-0, 72 h; how it was run: as §4

C=C(/C=N/O)[C@]1(OC)C[C@@]2(C)C(=CC1=O)C=C[C@H](OC(=O)/C=C/C(C)=C/[C@@H](C)CC)[C@@H]2C
MIC (Escherichia coli): > 100 µg/mL | Activity (ACHN [1]): inactive | Activity (ACHN [2]): 1.3% | Activity (ACHN [3]): 0.8% | Activity (ACHN [4]): 1.3% | IC50 (SGC-7901): 17 µM | viability at 4 µM (ACHN [5]): 50% | Activity (ACHN [6]): 0.8% | MIC (Staphylococcus aureus): > 100 µg/mL | IC50 (HepG2): 5.9 µM | Activity (ACHN [7]): 5.5% | MIC [8]: > 100 µg/mL | Activity (ACHN [9]): 9.3% | viability at 1 µM (ACHN [10]): 93.2% | Activity (ACHN [11]): 1.2% | Activity (ACHN [12]): 83.8% | Activity (ACHN [13]): 0.7% | Activity (ACHN [14]): 6% | Activity (ACHN [15]): 1.1% | Activity (ACHN [16]): 0.7% | viability at 4 µM (ACHN [17]): 76% | IC50 (OS-RC-2): > 50 µM | Activity (ACHN [18]): 2.3% | Activity (ACHN [19]): 1.1% | viability at 2 µM (ACHN [20]): 80.5% | Activity (ACHN [21]): 0.6% | Activity (ACHN [22]): 21.8% | Activity (ACHN [23]): 6.2% | Activity (ACHN [24]): 19.5% | MIC (Pasteurella multocida): > 100 µg/mL | Activity (ACHN [25]): 8.5% | Activity (ACHN [26]): 11.3% | Activity (ACHN [27]): 6.8% | IC50 (ACHN [28]): 3.1 µM | viability at 4 µM (ACHN [29]): 6.9% | Activity (ACHN [30]): 9% | Activity (ACHN [31]): 1.1% | viability at 1 µM (ACHN [32]): 90.8% | Activity (ACHN [33]): 7.2% | Activity (ACHN [34]): 19.2% | Activity (ACHN [35]): 1.8% | Activity (ACHN [36]): 3.8% | viability at 2 µM (ACHN [37]): 87.1% | viability at 2 µM (ACHN [38]): 91.4% | viability at 1 µM (ACHN [39]): 91.4% | IC50 (786-0): 27 µM
